Laboratory results as given in ChEMBL document CHEMBL1140842 (J Med Chem, 2008).
≈ marks a conversion by molar mass, not a printed value. Calls of active or inactive are those of the source. The calls are words filed in the database; no cut-off is given here.

Columns and labels:
CHO-K1 = assay: Selectivity index, ratio of IC50 for CHOK1 cells to IC50 for human NPC-TW01 cells; type: functional
Procedure, shortened: (§1)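 Selectivity index taken as the ratio between IC50 in the normal line (HUV-EC-C or CHO-K1) and IC50 in NPC-TW01. Each IC50 came from a 72 h MTT assay, with final concentrations of 0.5 nM to […].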

[1] = Solubility in PBS buffer; type: physicochemical
NCI-H838 = assay: Cytotoxicity against human NCI-H838 cells after 72 hrs by MTT assay; type: functional, cell-based; conditions: NCI-H838, 72 h
Procedure, shortened: (§2)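 2 × 10⁴ cells/well seeded 12 h before dosing; serial dilutions added at final 0.5 nM to […] for 72 h. Medium then replaced, MTT (5 mg/mL stock, 10 µL) added for 4 h at 37 °C, formazan dissolved in DMSO, absorbance read at 570 nm. Viability plotted against untreated control; IC50 = 50% growth inhibition. Means of at least three independent experiments.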

[2] = Cytotoxicity against human Hep3B cells after 72 hrs by MTT assay; type: functional, cell-based, Hep 3B2
A498 = assay: Cytotoxicity against human A498 cells after 72 hrs by MTT assay; type: functional, cell-based; conditions: A498, 72 h
[3] = Cytotoxicity against human MES-SA cells after 72 hrs by MTT assay; type: functional, cell-based; procedure, shortened: as §2
HCT-116 = assay: Cytotoxicity against human HCT116 cells after 72 hrs by MTT assay; type: functional, cell-based; conditions: HCT-116, 72 h; procedure, shortened: as §2
[4] = Cytotoxicity against human NPC-TW01 cells after 72 hrs by MTT assay; type: functional, cell-based; conditions: NPC-TW01, 72 h
Procedure, shortened: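 2 × 10⁴ cells/well seeded 12 h before dosing; serial dilutions added at final 0.5 nM to […] for 72 h. Medium then replaced, MTT (5 mg/mL stock, 10 µL) added for 4 h at 37 °C, formazan dissolved in DMSO, absorbance read at 570 nm. Means of at least three independent experiments.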

MKN-45 = assay: Cytotoxicity against human MKN45 cells after 72 hrs by MTT assay; type: functional, cell-based; conditions: MKN-45, 72 h
HUVEC [5] = assay: Cytotoxicity against HUVEC cells after 72 hrs by MTT assay; type: cell-based; conditions: Homo sapiens
[6] = Cytotoxicity against CHOK1 cells after 72 hrs by MTT assay; type: cell-based; conditions: Cricetulus griseus, CHO-K1, 72 h
HUVEC [7] = assay: Selectivity index, ratio of IC50 for HUVEC cells to IC50 for human NPC-TW01 cells; type: functional; procedure, shortened: as §1
NPC-TW01 [8] = assay: Induction of apoptosis in human NPC-TW01 cells assessed as chromosomal condensation by fluorescence microscopy; type: functional, cell-based
Procedure, shortened: (§3)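 NPC-TW01 cells grown on coverslips and exposed to compound at 1 µM for 24 h, washed in PBS, then fixed in 4% paraformaldehyde. For tubulin, cells were permeabilized (0.1% Triton X-100), blocked (0.1% BSA), and incubated 45 min at room temperature with anti-β-tubulin (1:200), followed by PE-goat anti-mouse IgG (1:100). For chromosomes, cells were stained with Hoechst 33258. Imaged by laser-scanning confocal microscopy.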

NPC-TW01 [9] = assay: Induction of morphological changes in human NPC-TW01 cells assessed as microtubule aggregation around nuclei at 1 uM by confocal microscopy; type: functional, cell-based; procedure, shortened: as §3

With `CO[C@@H]1O[C@H](C(=O)O)[C@@H](O)[C@H](O)[C@H]1OC(=O)CCC(=O)O[C@@H](C(=O)O[C@H]1C[C@@]2(O)[C@@H](OC(=O)c3ccccc3)[C@@H]3[C@]4(OC(C)=O)CO[C@@H]4C[C@H](O)[C@@]3(C)C(=O)[C@H](OC(C)=O)C(=C1C)C2(C)C)[C@@H](NC(=O)c1ccccc1)c1ccccc1` the Selectivity Index (CHO-K1) was greater than 670, the solubility [1] was 104 µg/mL (≈ 90.9 µM) and the IC50 (NCI-H838) was 267 nM. The IC50 [2] was greater than 100 µM, the IC50 (A498) was greater than 100 µM and the IC50 [3] was 95 nM. For the same molecule, the IC50 (HCT-116) was 452 nM, the IC50 [4] was 67 nM and the IC50 (MKN-45) was greater than 100 µM. The IC50 (HUVEC [5]) was greater than 100 µM, the IC50 [6] was greater than 100 µM and the Selectivity Index (HUVEC [7]) was greater than 670.
With `CO[C@@H]1O[C@H](C(=O)O)[C@@H](O)[C@H](O)[C@H]1OCCCC(=O)O[C@@H](C(=O)O[C@H]1C[C@@]2(O)[C@@H](OC(=O)c3ccccc3)[C@@H]3[C@]4(OC(C)=O)CO[C@@H]4C[C@H](O)[C@@]3(C)C(=O)[C@H](OC(C)=O)C(=C1C)C2(C)C)[C@@H](NC(=O)c1ccccc1)c1ccccc1` the Selectivity Index (CHO-K1) was 2790, the solubility [1] was 137 µg/mL (≈ 121 µM) and the IC50 (NCI-H838) was 181 nM. It also gave an IC50 [2] greater than 100 µM, an IC50 (A498) greater than 100 µM and an IC50 [3] of 201 nM. The IC50 (HCT-116) was 469 nM, the IC50 [4] was 67 nM and the IC50 (MKN-45) was greater than 100 µM. It also gave an IC50 (HUVEC [5]) of 44 µM, an IC50 [6] of 24 µM and a Selectivity Index (HUVEC [7]) of 1520.
In the case of `CO[C@@H]1O[C@H](CO)[C@@H](O)[C@H](O)[C@H]1OCCCC(=O)O[C@@H](C(=O)O[C@H]1C[C@@]2(O)[C@@H](OC(=O)c3ccccc3)[C@@H]3[C@]4(OC(C)=O)CO[C@@H]4C[C@H](O)[C@@]3(C)C(=O)[C@H](OC(C)=O)C(=C1C)C2(C)C)[C@@H](NC(=O)c1ccccc1)c1ccccc1`, the Selectivity Index (CHO-K1) is reported as greater than 780, the solubility [1] is reported as 80 µg/mL (≈ 71.7 µM) and the IC50 (NCI-H838) is reported as 374 nM. It also gave an IC50 [2] greater than 100 µM, an IC50 (A498) greater than 100 µM and an IC50 [3] of 174 nM. It also gave an IC50 (HCT-116) of 480 nM, an IC50 [4] of 78 nM and an IC50 (MKN-45) greater than 100 µM. The IC50 (HUVEC [5]) was greater than 100 µM, the IC50 [6] was greater than 100 µM and the Selectivity Index (HUVEC [7]) was greater than 780.
In the case of `CO[C@@H]1O[C@H](CO)[C@@H](O)[C@H](O)[C@H]1OC(=O)CCC(=O)O[C@@H](C(=O)O[C@H]1C[C@@]2(O)[C@@H](OC(=O)c3ccccc3)[C@@H]3[C@]4(OC(C)=O)CO[C@@H]4C[C@H](O)[C@@]3(C)C(=O)[C@H](OC(C)=O)C(=C1C)C2(C)C)[C@@H](NC(=O)c1ccccc1)c1ccccc1`, the Selectivity Index (CHO-K1) is reported as greater than 250, the Activity (NPC-TW01 [8]) is reported as “Active” and the Activity (NPC-TW01 [9]) is reported as “Active”. The solubility [1] was 53 µg/mL (≈ 46.9 µM), the IC50 (NCI-H838) was 82 nM and the IC50 [2] was 100 µM. It also gave an IC50 (A498) greater than 100 µM, an IC50 [3] of 82 nM and an IC50 (HCT-116) of 100 nM. It also gave an IC50 [4] of 25 nM, an IC50 (MKN-45) greater than 100 µM and an IC50 (HUVEC [5]) greater than 100 µM. The IC50 [6] was greater than 100 µM and the Selectivity Index (HUVEC [7]) was greater than 250.
`CC(=O)O[C@H]1C(=O)[C@@]2(C)[C@H]([C@H](OC(=O)c3ccccc3)[C@]3(O)C[C@H](OC(=O)[C@H](O)[C@@H](NC(=O)c4ccccc4)c4ccccc4)C(C)=C1C3(C)C)[C@]1(OC(C)=O)CO[C@@H]1C[C@@H]2O` [PACLITAXEL] showed a solubility [1] of less than 0.4 µg/mL, an IC50 (NCI-H838) of 26 nM and an IC50 [2] of 7.26 µM. It also gave an IC50 (A498) of 8.81 µM, an IC50 [3] of 8 nM and an IC50 (HCT-116) of 61 nM. The IC50 (MKN-45) was 89.1 µM, the IC50 (HUVEC [5]) was 5.14 µM and the IC50 [6] was 16 µM.
